From PubChem
Most compounds without a hit are left out; they make up all but 4% or so of the library.
TAAR1 antag: human TAAR1 antagonists, primary screen, Fluo-8 calcium fluorescence, CHO RD-HGA16 cells; actives 1.5% (n = 360,000); inhibition, % at 3 µM; antagonist;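 active = inhibition above a per-plate cutoff, the mean inhibition of test compounds on that plate plus 3 SD, cut at about 49% in these data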;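 note: 0% = DMSO plus EC80 beta-PEA response and 100% = DMSO alone without agonist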
Target sequence (Q96RJ0 whole entry, looked up): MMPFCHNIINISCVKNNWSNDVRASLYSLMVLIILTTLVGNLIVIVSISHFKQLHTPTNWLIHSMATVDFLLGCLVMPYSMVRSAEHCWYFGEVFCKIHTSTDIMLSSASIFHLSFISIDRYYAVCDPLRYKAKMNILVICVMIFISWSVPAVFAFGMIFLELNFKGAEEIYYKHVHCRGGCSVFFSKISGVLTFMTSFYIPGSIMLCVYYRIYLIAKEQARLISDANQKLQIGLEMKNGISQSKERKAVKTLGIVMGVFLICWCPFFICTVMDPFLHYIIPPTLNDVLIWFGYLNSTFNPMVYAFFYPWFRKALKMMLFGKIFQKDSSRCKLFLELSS
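Material: RD-HGA16 CHO cells with stable hTAAR1 and Gα16; Dosing: single nominal final test compound concentration of 3 µM; Schedule: seeding 17-24 h prior, 75-min 37 °C, 30-min RT dye loading; Detection: kinetic Fluo-8 calcium fluorescence measurement; Measure: % inhibition from peak post-agonist over basal fluorescence ratio; Benchmarks: vehicle and agonist controls.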
CHO parental Ca: ATP-evoked calcium signal inhibitors, parental CHO, primary screen, counter-screen for OX1R antagonist project, cell-based, fluorescence, Fluo-8 calcium dye; parental CHO-K1, ATP-induced calcium, Fluo-8 fluorescence; inhibition, % at 5.6 µM; actives 0.63% (n = 330,000); AID 463079, 2010;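 active = inhibition above that plate's mean sample inhibition plus 3 SD, cut at about 26% in these data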;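 note: 0% = ATP-challenged DMSO wells and 100% = DMSO wells without ATP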
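Material – parental CHO cells · Reagent – ATP stimulus · Compound – single nominal dose of 5.6 µM per compound · Detection – Fluo-8 fluorescence · Read-out basis – percent inhibition of calcium signal · Controls – ATP-challenged DMSO wells low, unchallenged DMSO wells high · Repeats – no replicates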
OX1R antag-1: antagonists of human orexin 1 receptor (OX1R). OX1R-expressing cells, FRET antagonist read-out. inhibition, % at 6.6 µM. actives 1.8% (n = 330,000). AID 485270, 2010; in the data active = inhibition mostly above about 38%, no sharp cut-off; inactive = mostly below about 40%;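 note: 0% = agonist challenge alone and 100% = reference antagonist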
TAAR1 ag: human TAAR1 agonists, primary screen, Fluo-8 calcium fluorescence, CHO RD-HGA16 cells; vehicle wells 0%, saturating PEA agonist 100%; activation, % at 3 µM; actives 0.99% (n = 360,000);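 active = activation above the mean activation of all test compounds in the run plus 3 SD, cut at about 38% in these data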
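Test system: RD-HGA16 (CHO) cells co-expressing Gα16 and hTAAR1 | Doses: Single dose, 3 µM | Schedule: 17-24 h seeding, 75 min 37 °C dye, 30 min RT | Evaluation: % activation from peak over basal fluorescence ratio, DMSO-to-PEA scaled | Technique: Kinetic Fluo-8 calcium fluorescence | Benchmarks: Low control DMSO, high control PEA (EC100)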
OX1R antag-2: OX1R (HCRTR1) antagonists, primary screen, fluorescence, CHO/OX1R cells, Fluo-8 calcium, orexin A; Orexin/Hypocretin receptor type 1 (Homo sapiens), O43613; Fluo-8 calcium fluorescence; inhibition, % at 5 µM; actives 0.43% (n = 330,000);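 active = inhibition above its plate's threshold, mean inhibition of all tested compounds on the plate plus 3 SD, cut at about 37% in these data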;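 note: 0% = orexin A challenge wells and 100% = SB-334867-A antagonist wells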
* hit, by the source's call; / = no result shown.

SMILES	TAAR1 antag	CHO parental Ca	OX1R antag-1	TAAR1 ag	OX1R antag-2
CCOC(=O)/C(=C/C=C1\Sc2cc(OCC)c(OCC)cc2N1CC)C(C)=O	73*	85*	26	158*	108*
Cc1cccc(C2c3[nH]c4ccccc4c3CCN2C(=O)CN2CCOC2=O)n1 (stereo not drawn)	6	-13	19	0	-37
COc1cccc(Nc2nc(C(N)CCc3ccccc3)cs2)n1 (stereo not drawn)	22	/	/	45*	/
O=C(Nc1cccc([N+](=O)[O-])c1)c1ccc(CSc2ccccc2)cc1	52*	-5	19	15	-10
Cc1ccc(NCC(=O)Nc2cccc(S(=O)(=O)N(C)C)c2)c(Cl)c1	10	-1	11	6	-13
COc1cccc(C2CC(=O)C3=C(C2)Nc2ccccc2N(C(=O)CCC(=O)O)C3c2ccc(F)cc2)c1 (stereo not drawn)	-24	99*	24	3	-9
Cn1c(=O)oc2ccc(S(=O)(=O)Nc3ccc(Cl)cc3[N+](=O)[O-])cc21	-10	/	/	8	/
COc1ccc(N(CC(=O)N2CCc3ccccc3C2)S(C)(=O)=O)cc1	2	-13	1	42*	-14
Cc1ccc(CNc2nc(NCc3ccccc3)nc3ccsc23)c(C)c1	54*	/	/	37	/
NS(=O)(=O)OCC1CCCCC1	-20	-5	8	4	-2
O=C1Nc2ccc3sc4ccccc4c3c2C1=O	-9	-8	65*	-2	0
O=C(NCCc1ccccc1)c1ccccc1Cl	-23	-3	35	2	-23
CC1CCCN(c2ccc([N+](=O)[O-])s2)C1 (stereo not drawn)	-5	/	/	18	/
O=C1c2ccccc2C(=O)c2c1ncn2-c1ccccc1	12	4	64*	5	-1
COC(=O)C1=C(C)N(Cc2ccccc2C(F)(F)F)C(=NCc2ccc(OC)cc2)NC1c1cccc(F)c1 (stereo not drawn)	5	/	/	14	/
OC[C@@H]1CN(Cc2ccc(-c3ccccc3)cc2)C[C@H](n2cnc3c(Nc4ccccc4)ncnc32)O1	51*	/	/	11	/
CCOc1cc(/C=N/NC(=O)CCn2nnc3ccccc32)ccc1O	-1	2	46*	3	-12
CCOc1ccc(C(C(=O)NCC2CCCO2)N(C(=O)c2snc(C(N)=O)c2N)c2ccc(F)cc2)cc1 (stereo not drawn)	49*	-28	20	28	-5
COc1ccc(NS(=O)(=O)c2ccc(C(=O)N(C)Cc3ccc(C)o3)cc2)cc1	27	-1	3	49*	11
CCN(Cc1nc2cc(Cl)ccc2c(=O)[nH]1)C(=O)c1ccc(C)c(NC(=O)c2ccco2)c1	-19	-29	76*	8	25
CCOC(=O)c1sc(NC(C)=O)cc1C	-8	0	12	0	-7
CN(Cc1ccccc1)C(=O)CSc1nc2ccccc2c(=O)n1Cc1ccco1	2	-24	34*	1	14
COc1ccc(NC(=O)c2cc(-c3cc(F)ccc3OC(C)C)n[nH]2)c(C)c1	86*	/	/	45*	/
CCOc1ccc(-c2cc(C(=O)N3CCN(c4ccccn4)CC3)c3ccccc3n2)cc1	31	-24	8	11	-28
Cc1cccc(-c2cccc3[nH]c4c(c23)CCN2C(=O)[C@H]3[C@H](C)ON(C)[C@H]3C[C@@H]42)c1	39	/	/	17	/
SMILES	TAAR1 antag	CHO parental Ca	OX1R antag-1	TAAR1 ag	OX1R antag-2
Oc1ccc(CCNc2ncnc3ccc(Cl)cc23)cc1	51*	72*	86*	5	43*
O=C(Nc1cccc([N+](=O)[O-])c1)c1ccccc1	4	-4	16	0	-10
CC(C)c1csc(CN2CCC(N3CCC(C(=O)NCC4CCCO4)CC3)CC2)n1 (stereo not drawn)	5	-1	0	9	-32
FC(F)(F)c1cnc(COc2cc(Cl)cc(Cl)c2)c(Cl)c1	-16	-5	10	11	0
CSC(=Cc1ccc(C(=O)c2ccc(C)cc2)n1C)S(C)=O (stereo not drawn)	4	/	/	3	/
Cc1ccccc1C1c2[nH]c3ccccc3c2C[C@H]2C(=O)N(c3ccccc3C(=O)NCCN3CCOCC3)C(=O)N12 (stereo partly drawn)	50*	-16	11	9	-23
N#CC1(c2ccccc2)CCC(NCCc2ccccc2)CC1 (stereo not drawn)	9	-10	7	41*	-57
NS(=O)(=O)c1ccc(CCNC(=O)CN2C(=O)NC(c3ccccc3)(c3ccccc3)C2=O)cc1	-12	-10	4	0	-13
CC(C)c1ccc(OCc2ccc(C(=O)N3CCN(c4ccccn4)CC3)cc2)cc1	57*	-11	25	8	10
CC1(C2CC2)NC(=O)N(CC(=O)Nc2ccccc2-c2ccccc2)C1=O (stereo not drawn)	4	-9	17	2	-30
COc1cccc(CNc2nc3cc(-c4ccc(OC)cc4C)sc3c(=O)n2C)c1	-4	/	/	1	/
O=C(CN1CCc2ccccc2C1)Nc1cccc(S(=O)(=O)N2CCCC2)c1	-7	-23	31	38*	-27
CC(C)(C)n1nc(C2CC2)cc1NC(=O)Nc1ccccc1	2	/	/	3	/
O=C(Cc1ccc(Cl)cc1Cl)Nc1ccncc1	20	22	9	6	2
NC(=O)c1ncn([C@@H]2O[C@H](C(=O)N[C@H](Cc3ccccc3)C(=O)N3CCN(c4ccc(Cl)cn4)CC3)[C@@H](O)[C@H]2O)n1	-21	/	/	6	/
C/C(CC(=O)Nc1ccccn1)=N\NC(=O)c1ccc([N+](=O)[O-])cc1Cl	14	-2	60	2	-19
O=C(NCc1ccncc1)C(=O)Nc1nc(C23CC4CC(CC(C4)C2)C3)cs1	50*	-14	13	12	-12
CN(c1ccccc1)S(=O)(=O)c1cccc(NC(=O)c2cccc(C#N)c2)c1	66*	0	2	21	-3
Cn1cc(SCC(=O)NCc2ccc3c(c2)OCO3)c2ccccc21	-27	-5	41*	-2	-3
CSc1cccc(NC(=S)N(Cc2ccc(C)cc2)Cc2cccnc2)c1	34	46*	31	0	14
COc1ccc(-c2nc3ccccn3c2Cl)cc1	-12	-13	43*	-2	-18
CC(C)C[C@@H]1COc2cc(NCCCN3CCOCC3)ccc2S(=O)(=O)N1	-7	/	/	9	/
